Assay outcomes (PubChem)
Sampled rows, rich in hits. Any-hit rate of the full collection: about 3.9%.
CHRM1 PAM: human M1 muscarinic receptor positive allosteric modulators, primary screen, CHO-K1 cells, Fluo-8 calcium fluorescence, 1536-well | CHO-K1 hM1, ACh EC20; 0% = ACh EC20, 100% = maximal ACh | activation, % at 3 µM | actives 0.088% (n = 360,000) | Muscarinic acetylcholine receptor M1 (Homo sapiens), P11229; in the data active = activation above about 19%, passing the limit was not always enough
Target sequence (P11229 whole entry, looked up): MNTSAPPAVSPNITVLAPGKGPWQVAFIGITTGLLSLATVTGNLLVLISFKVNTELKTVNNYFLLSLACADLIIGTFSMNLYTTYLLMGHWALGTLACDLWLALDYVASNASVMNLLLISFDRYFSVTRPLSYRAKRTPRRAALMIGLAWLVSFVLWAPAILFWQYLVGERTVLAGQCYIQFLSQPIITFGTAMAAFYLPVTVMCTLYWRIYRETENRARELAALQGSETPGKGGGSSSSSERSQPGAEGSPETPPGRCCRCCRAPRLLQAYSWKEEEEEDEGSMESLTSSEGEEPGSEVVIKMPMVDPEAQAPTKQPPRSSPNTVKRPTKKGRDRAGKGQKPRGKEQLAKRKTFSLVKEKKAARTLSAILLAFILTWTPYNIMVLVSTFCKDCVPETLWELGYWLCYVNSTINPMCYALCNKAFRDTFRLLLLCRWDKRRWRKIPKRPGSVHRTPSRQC
HTR2A ag: mouse Htr2a agonists via beta-arrestin recruitment, primary screen, cell-based, luminescence; CHO-K1 mHTR2A beta-arrestin complementation; percent of 30 µM serotonin response; AID 624169, 2012; activation, % at 7.6 µM; 5-hydroxytryptamine receptor 2A (Mus musculus), P35363; actives 0.66% (n = 360,000);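 active = activation above a run cutoff, the mean activation of all tested compounds plus 3 SD, cut at about 14% in these data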;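 also: 0% = plate median of compound wells and 100% = 30 µM serotonin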
TAAR1 ag: human TAAR1 agonists, primary screen, Fluo-8 calcium fluorescence, CHO RD-HGA16 cells. Trace amine-associated receptor 1 (Homo sapiens), Q96RJ0. vehicle wells 0%, saturating PEA agonist 100%. activation, % at 3 µM. actives 0.99% (n = 360,000);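 active = activation above the mean activation of all test compounds in the run plus 3 SD, cut at about 38% in these data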
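Assay system – CHO-derived RD-HGA16 cells with stable Gα16 and human TAAR1 · Compound dosing – one-point dosing at 3 µM (nominal) · Incubation – 17-24 h seeding, 75 min 37 °C dye, 30 min RT · Measured by – kinetic Fluo-8 calcium fluorescence · Control set – DMSO vehicle as 0%, PEA at EC100 as 100% · Repeats – single well for each compound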
CHRM1 antagonist: human M1 muscarinic receptor antagonists, primary screen, CHO-K1 cells, Fluo-8 calcium fluorescence, 1536-well | Muscarinic acetylcholine receptor M1 (Homo sapiens), P11229 | CHO-K1 hM1, ACh EC80 antagonist | inhibition, % at 3 µM | actives 1.3% (n = 360,000);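 active = percent inhibition above its own plate's cutoff, namely the mean of that plate's compound wells plus 3 SD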;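 also: peak over basal fluorescence ratio during 140 s after agonist addition; 0% = ACh EC80 plus DMSO and 100% = DMSO alone without agonist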
M1 ag: human M1 muscarinic receptor agonists, primary screen, Fluo-8 calcium fluorescence, CHO-K1 cells, HTS | Muscarinic acetylcholine receptor M1 (Homo sapiens), P11229 | CHO-K1 hM1, agonist mode; 0% DMSO, 100% acetylcholine EC100 | activation, % at 3 µM | actives 0.33% (n = 360,000) | AID 588814, 2011;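 active = activation above the run's mean compound activation plus 3 SD, cut at about 16% in these data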;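 also: peak over basal fluorescence ratio within a 140 s kinetic read after compound addition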
TAAR1 antag: human TAAR1 antagonists, primary screen, Fluo-8 calcium fluorescence, CHO RD-HGA16 cells | antagonist | inhibition, % at 3 µM | actives 1.5% (n = 360,000);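 active = inhibition above a per-plate cutoff, the mean inhibition of test compounds on that plate plus 3 SD, cut at about 49% in these data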;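 also: 0% = DMSO plus EC80 beta-PEA response and 100% = DMSO alone without agonist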
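System: RD-HGA16 CHO cells with stable hTAAR1 and Gα16 | Probe or stimulus: EC80 β-phenethylamine stimulus | Dosing: 3 µM, single point | Times: Dye loading 75 min at 37 °C, then 30 min room temperature | Measured by: Fluo-8 calcium-sensitive fluorescence | Read-out basis: % inhibition of agonist calcium response | Replicates: n of 1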
OPRM1 ag: OPRM1 agonists via beta-arrestin recruitment, confirmation, counter-screen for mouse HTR2A agonist project, cell-based, luminescence, single concentration; actives 5.3% (n = 2,300); AID 624380, 2012; shares compounds with HTR2A ag; activation, % at 9.3 µM; U2OS OPRM1 beta-arrestin PathHunter; DMSO 0%, DAMGO 9.3 µM 100%;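 active = mean activation above the mean of DMSO-only wells plus 3 SD, cut at about 0.5% in these data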
HTR2A ag conf: mouse HTR2A agonists, beta-arrestin recruitment, confirmation, cell-based, luminescence, CHO-K1 PathHunter, triplicate; activation, % at 7.6 µM; DMSO 0%, 30 µM serotonin 100%; AID 624381, 2012; actives 19% (n = 2,300); shares compounds with HTR2A ag;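 active = mean activation across triplicates above the hit threshold derived in the original primary screen, cut at about 15% in these data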
The depositor's hits bear a star; . = not tested or not shown.

SMILES	CHRM1 PAM	HTR2A ag	TAAR1 ag	CHRM1 antagonist	M1 ag	TAAR1 antag	OPRM1 ag	HTR2A ag conf
CC(=O)NCCNc1nc(NCc2cccs2)nc2ccsc12	-1.4	-3.5	33.8	-25.2	-2.9	23.1	.	.
O=C(c1ccc(-n2cncn2)c([N+](=O)[O-])c1)N1CCN(S(=O)(=O)c2c(F)cccc2F)CC1	-2.5	15.9*	0.3	9.0	-4.7	1.4	-0.3	-2.7
c1ccc(CCCN2CCOCC2)cc1	13.3	-5.8	3.4	-15.3	-2.5	2.1	.	.
O=C(NS(=O)(=O)c1ccc(Cl)cc1)c1ccccc1	10.2	14.7*	1.1	-17.8	-3.3	11.0	-0.4	-0.3
COc1ccccc1OCCCCOc1ccccc1C(C)=O	-16.5	2.9	4.4	12.8	-4.8	46.3	.	.
CCCCC(=O)Nc1ccc(Cl)cc1F	6.2	16.6*	1.9	-13.5	-3.9	-8.6	0.2	1.6
N#Cc1c2ccc(O)cc2n2ccccc12	5.7	1.1	13.9	-1.2	0.9	17.1	.	.
CC(C)(C)OC(=O)NCCCC[C@@H](C(=O)NCCCCCCCCCCC(=O)N1CCN(C(=O)OC(C)(C)C)CC1)n1cc(CCO)nn1	-9.8	8.3	14.5	-4.2	-5.6	37.9	.	.
COC(=O)c1cc2ccsc2n1CC(=O)Nc1cc(Cl)ccc1OC	-6.3	18.9*	3.6	14.5	-5.0	0.9	-0.6	-4.4
NC(=O)c1cc([N+](=O)[O-])c(Cl)cc1NCc1ccccn1	-5.2	1.4	4.2	1.9	0.3	14.4	.	.
Cc1ccc(C)c(NS(=O)(=O)c2c(C)nn(C)c2C)c1	4.6	-0.9	3.3	-14.9	-1.2	4.5	.	.
CCOC(=O)CC(=O)CSCC(=O)Nc1ccc(C)cc1	3.4	15.6*	5.5	-4.6	-3.4	-12.0	-0.3	0.9
O=C(O)/C=C\C(=O)Nc1ccc(N2CCN(c3cccc(Cl)c3)CC2)cc1	-10.6	16.8*	-0.3	1.6	-13.0	22.4	-0.7	-5.0
OCCNc1ncnc2c1nnn2Cc1ccccc1	7.7	0.7	1.7	-9.6	-1.6	-17.2	.	.
Cc1nc2ccccc2c(=O)n1/N=C/c1cccnc1	5.6	15.0*	0.7	3.2	-0.5	8.6	-0.5	-1.2
CCCS(=O)(=O)N1CCCC(C(=O)NCCc2cccc(C)c2)C1 (stereo unspecified)	-0.6	-0.1	6.4	-1.7	-4.0	-9.0	.	.
CS(=O)(=O)c1ccc2nc(NC(=O)c3ccc(Cl)cc3)sc2c1	10.2	18.1*	13.2	-16.1	-4.9	24.3	-0.5	2.9
Cc1cccc(-c2nsc(SCC(=O)Nc3nccs3)n2)c1	7.5	18.0*	0.3	0.7	-0.9	3.0	0.0	-1.7
Nc1c(Cl)ncnc1N1CCCC1	15.2	14.6*	8.2	-20.3	0.3	18.8	-0.4	-2.8
CC(=O)Nc1ccc(NC(=O)c2cc(-n3cnnc3)ccc2Cl)cc1	-4.3	15.9*	2.7	11.6	-3.9	-16.2	-0.5	-3.5
Clc1ccc(CN2CCN(c3ncccn3)CC2)cc1Cl	5.4	27.1*	-0.8	-23.7	-6.9	-13.3	0.0	112.1*
CC(C)CSC1=NSC2=NC(=O)/C(=C\c3ccccc3)C(=N)N12	-5.8	0.0	2.9	14.9	-2.6	-7.7	.	.
Cc1oc(-c2cccc(Cl)c2)nc1CS(=O)(=O)CC(=O)NCCCN1CCOCC1	-10.8	25.2*	0.4	16.3	-4.0	4.0	-0.4	-3.8
O=C(NC(=S)NNC(=O)c1ccc(Cl)cc1Cl)c1cccnc1	0.6	4.4	2.0	1.6	-2.7	-8.9	.	.
COc1ccc(-c2nnn(CC(=O)N(CC3CCCO3)C(C(=O)NC(C)(C)C)c3ccco3)n2)cc1OC (stereo unspecified)	1.4	-2.7	2.0	4.9	-2.4	16.6	.	.
SMILES	CHRM1 PAM	HTR2A ag	TAAR1 ag	CHRM1 antagonist	M1 ag	TAAR1 antag	OPRM1 ag	HTR2A ag conf
CC(=O)N1CCN(C(=O)c2ccc(S(=O)(=O)Nc3ccccc3C)cc2)CC1	13.4	-6.1	-0.3	-15.9	-7.8	-12.8	.	.
CCN(CC1CCCN(CCc2cccc(F)c2)C1)C(=O)c1ccoc1C (stereo unspecified)	-10.8	-3.8	1.2	9.2	-9.1	-20.1	.	.
O=C(Nc1ccc(F)cc1)C(c1cc2ccccc2o1)N1CCN(CC(=O)N2CCCC2)CC1 (stereo unspecified)	.	26.6*	1.1	.	.	10.3	-0.8	-4.6
Cc1cc(C(C)(C)C)cc(C)c1CC1=NCCN1	-13.1	24.4*	31.7	1.4	-6.8	-23.2	-0.6	24.3*
COc1ccc(CCC(=O)NNC(=O)Cn2nc(C)cc2C)cc1	8.3	17.3*	1.2	-2.7	-0.1	-25.3	-0.7	-6.5
Cc1ccc2c(C)c(C(=O)Nc3c(C)n(C)n(-c4ccccc4)c3=O)oc2c1C	-11.7	17.5*	-2.0	-0.4	-11.4	-36.6	-0.1	40.1*
O=C(COC(=O)CCC(=O)c1ccc(Cl)cc1)NCCc1ccccc1	13.2	18.3*	3.6	-13.0	2.4	16.8	-0.5	-4.1
COc1cccc(CNC(=O)[C@H]2CCCN2C(=O)[C@H]2CCCN2C(=O)c2ccccc2)c1	.	.	6.2	.	.	-8.3	.	.
